Rev-erbA mod: Rev-erb alpha (human) modulation; activity, % at 10 µM; 370,000 tested, 0.79% active; Rev-erbα–FITC-DNA binding, fluorescence polarization, 90 min; AID 1259318;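 active = activity above about 14%, limit read from the data; passing the limit was not always enough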;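 also: 0% = DMSO wells with 35 nM protein and 100% = DMSO wells with 750 nM protein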
TbMetRS inhib: blocks T. brucei methionyl-tRNA synthetase activity; purified T. brucei MetRS, ATP depletion, Kinase-Glo luminescence; inhibition, % at 11.9 µM; 360,000 tested, 0.4% active; AID 624268;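 active = inhibition above a per-plate cutoff of the control wells' mean inhibition plus 3 SD, cut at about 5.5% in these data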;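 also: 0% = DMSO wells median and 100% = median of wells with control inhibitor compound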
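Test system: purified T. brucei MetRS enzyme. Also added: ATP, methionine and E. coli bulk tRNA substrates. Compound: 11.9 µM single point. Schedule: 15 min enzyme-compound preincubation, 2 h reaction, 10 min detection, 25 °C. Signal: luciferase luminescence of residual ATP, Kinase-Glo. Evaluation: percent inhibition versus plate control medians. Controls: DMSO wells, low control.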
PG9 binder: PG9 antibody binding by small molecule. TR-FRET gp120-PG9 antibody binding. inhibition, % at 6.7 µM. 360,000 tested, 0.43% active. AID 624416; in the data active = inhibition above about 8.5%
Rin1-Abl PPI inh: inhibitors of human Rin1-Abl protein interaction. 360,000 tested, 0.4% active. AID 588664. TR-FRET Rin1/Abl binding, biochemical. inhibition, % at 7.35 µM; in the data active = inhibition above about 5%, passing the limit was not always enough
PG9 binder conf: confirmation of small molecules binding HIV-1 gp120 antibody PG9; shares compounds with PG9 binder; TR-FRET PG9 antibody binding, biochemical; inhibition, % at 6.7 µM; 1,500 tested, 90% active; in the data active = inhibition above about 9%
PGV04 Ab binding: binds control antibody PGV04 in PG9 binder counter-screen. TR-FRET PGV04 antibody-gp120 binding, biochemical. shares compounds with PG9 binder. 1,500 tested, 95% active. inhibition, % at 6.7 µM; in the data active = inhibition above about 9.5%
Active calls of the source: *; / = not tested or not shown. Rows were chosen to be rich in hits. Some 1.8% of all compounds tested hit in one or more screens of this group.

SMILES	Rev-erbA mod	TbMetRS inhib	PG9 binder	Rin1-Abl PPI inh	PG9 binder conf	PGV04 Ab binding
COc1cccc(C2/C(=C(\O)c3ccc4c(c3)OCCO4)C(=O)C(=O)N2CCCn2ccnc2)c1 (configuration not stated)	-7	-1	12*	-2	20*	23*
Cc1ccc2c(n1)sc1c(N)ncnc12	-2	-1	24*	-1	22*	32*
CC(=O)c1ccc(NC(=O)CSc2nc(N)c3cc4c(nc3n2)CCCC4)cc1	-2	-1	22*	-4	14*	26*
O=C1C(=O)N(CCCn2ccnc2)C(c2ccc(Cl)cc2)/C1=C(\O)c1ccc2c(c1)OCCO2 (configuration not stated)	1	0	27*	-7	16*	21*
Cc1nc(SCCC(=O)O)c2ccccc2n1	/	-1	22*	-176	19*	24*
Cn1c(C(=O)Nc2ccc(Cl)cc2)cc2cc(Cl)ccc21	3	-1	14*	-2	9.2*	16*
CCn1cnc2sc(C(=O)Nc3ccccc3OC)c(C)c2c1=O	3	0	53*	-3	46*	65*
Cc1ccc(C(=O)NCCNc2nc3cc(C)c(C)cc3cc2C)cc1	17	0	8.9*	-2	18*	22*
CC[C@]12C(=O)N(C)C[C@H]([C@@H]3C(=O)N(C)C(=O)[C@@H]31)N2C(=O)c1ccc(C)cc1	-1	0	1	3	/	/
CN1CCN(CCCNC(=O)c2ccc3c(c2)N(Cc2ccc(F)cc2)CCS3)CC1	5	1	17*	-6	15*	24*
NC1=NC(=Nc2cccc(S(N)(=O)=O)c2)c2ccccc21	-1	0	-2	0	/	/
O=C(O)c1cc(-c2ccco2)nc2ccc(Br)cc12	-6	1	25*	0	45*	58*
Clc1ccc2nc(C3CCCCC3)c(Cc3ccsc3)n2c1	-4	0	-1	3	/	/
O=C(CNC(=O)c1ccc(Cl)cc1)OCC(=O)c1ccccc1	2	0	-1	-1	/	/
O=C(CN1CCOCC1)NNC(=O)c1ccc(Cl)cc1	0	0	0	1	/	/
Cc1ccc(NC(=O)CSc2nc3c(cc2C#N)C(=O)CCC3)cc1S(=O)(=O)N(C)C	-3	0	13*	-2	12*	14*
CCc1nnc(NC(=O)Cc2ccc(OCc3c(C)noc3C)cc2)s1	10	0	19*	-4	19*	42*
Cc1cccc2cc(C#N)c(SCC(=O)NCC3CCCO3)nc12 (configuration not stated)	8	0	0	-5	/	/
COC(=O)[C@]12C[C@H](CC(=O)N3CCCC3)C(=O)N(CCc3ccc(OC)c(OC)c3)C1=C[C@H](C(C)(C)C)O[C@@H]2C	0	/	/	/	/	/
COCCN(CCOC)S(=O)(=O)c1ccc(C(=O)Nc2nc(-c3ccncc3)cs2)cc1	8	-1	16*	-4	16*	21*
N/C(=N\c1nc2ccccc2o1)NC(=O)c1ccccc1NC(=O)c1ccccc1	18	0	11*	-4	11*	19*
N#Cc1nc(-c2ccccc2Cl)oc1N1CCCCC1	0	-1	-1	-1	/	/
COc1ccc(Cl)cc1-c1n[nH]c(=S)o1	3	0	37*	-81	36*	48*
CCCCN(C)C(=O)CNc1nnnn1-c1ccccc1	-2	/	/	/	/	/
O=C(CNC(=O)c1ccc(Cl)cc1)NO	2	/	/	/	/	/
SMILES	Rev-erbA mod	TbMetRS inhib	PG9 binder	Rin1-Abl PPI inh	PG9 binder conf	PGV04 Ab binding
CC1CCCN(c2c([N+](=O)[O-])cc(C(=O)O)cc2[N+](=O)[O-])C1 (configuration not stated)	1	0	0	3	/	/
CC(=O)CSc1ncnc2sc3c(c12)CCC3	-6	0	-2	-6	/	/
COc1ccc(CCNC(=O)C(C)SCC(=O)Nc2ccc(F)cc2)cc1 (configuration not stated)	-2	0	1	-1	/	/
O=C1C(=O)N(CCCn2ccnc2)C(c2ccc(Br)cc2)/C1=C(\O)c1ccc2c(c1)OCCO2 (configuration not stated)	10	-1	14*	-7	13*	15*
CCOC(=O)c1[nH]c(=O)[nH]c1CSc1nc(C)cc(C)n1	4	0	0	4	/	/
COc1ccc(N=Cc2c(O)c3ccccc3oc2=O)cc1	3	-1	32*	-2	27*	39*
COc1ccc2nc(C)cc(SCC(=O)Nc3c(C)cccc3C)c2c1	3	-1	10*	-5	27*	33*
